Results: ChEMBL document CHEMBL4765234 (J Med Chem, 2016)
pEC50, pKi: −log10 of the molar value. Calls of active or inactive are those of the source. No cut-off for these calls is given here.

How the values were obtained:
[1] = target: T1, Free fatty acid receptor 1 (Homo sapiens, UniProt O14842); experiment: Displacement of [3H]-TAK-875 from human recombinant full-length GPR40 expressed in human HEK293 cell membrane incubated for 2 hrs by solid scintillation counting method; type: cell membranes
T1 sequence (O14842 whole entry): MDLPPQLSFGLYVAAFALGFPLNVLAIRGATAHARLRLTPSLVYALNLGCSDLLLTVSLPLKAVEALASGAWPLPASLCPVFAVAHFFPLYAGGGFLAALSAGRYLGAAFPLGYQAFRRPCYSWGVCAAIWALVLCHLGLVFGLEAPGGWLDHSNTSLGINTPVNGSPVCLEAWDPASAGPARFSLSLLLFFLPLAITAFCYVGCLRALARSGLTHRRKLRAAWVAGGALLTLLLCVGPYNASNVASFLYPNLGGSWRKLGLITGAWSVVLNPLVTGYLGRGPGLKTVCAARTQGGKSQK

[2] = target: T1, Free fatty acid receptor 1; experiment: Agonist activity at human recombinant full length GPR40 overexpressed in human HEK293 cells assessed as increase in intracellular calcium level measured over 3 mins by calcium 4 dye based FLIPR assay; type: functional, cell-based
Summary of the method: (§1)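 HEK293 cells overexpressing hGPR40 (25K/well) were cultured overnight in DMEM/F12 with 0.2% FBS and geneticin. Compound was tested at 40 μM–0.1 nM final (20-point, 1% DMSO), and FLIPR fluorescence was read over 3 min.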

[3] = target: T1, Free fatty acid receptor 1; experiment: Agonist activity at human recombinant full length GPR40 overexpressed in human HEK293 cells assessed as increase in intracellular calcium level measured over 3 mins by calcium 4 dye based FLIPR assay relative to 100 uM linoleic acid; type: functional, cell-based; conditions: filed as agonist; summary of the method: as §1
[4] = target: T1, Free fatty acid receptor 1; experiment: Agonist activity at human recombinant full-length Prolink-tagged GPR40 fused with EA-tagged beta-arrestin expressed in human HEK293 cells assessed as induction of beta-arrestin recruitment measured after 90 mins by beta-galactosidase based PathHunter assay; type: cell-based
Summary of the method: (§2)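 PathHunter β-gal complementation. Cells were incubated overnight at 5000/well in medium with 1% heat-inactivated FBS. Compound was added as a 20-point 2-fold series from a top final of 100 μM (1% DMSO) for 90 min at 37 °C, followed by detection reagents and chemiluminescence read after 1 h at rt.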

[5] = target: T1, Free fatty acid receptor 1; experiment: Agonist activity at human recombinant full-length Prolink-tagged GPR40 fused with EA-tagged beta-arrestin expressed in human HEK293 cells assessed as induction of beta-arrestin recruitment measured after 90 mins by beta-galactosidase based PathHunter assay relative to control; type: cell-based; conditions: filed as agonist; summary of the method: as §2
[6] = target: Free fatty acid receptor 1 (Mus musculus, UniProt Q76JU9); experiment: Agonist activity at Prolink-tagged mouse GPR40 fused with EA-tagged beta-arrestin expressed in human U2OS cells assessed as induction of beta-arrestin recruitment measured after 90 mins by beta-galactosidase based PathHunter assay; type: cell-based; summary of the method: as §2
Free fatty acid receptor 1 (Mus musculus, UniProt Q76JU9), sequence (Q76JU9 whole entry, the tested form may be a part): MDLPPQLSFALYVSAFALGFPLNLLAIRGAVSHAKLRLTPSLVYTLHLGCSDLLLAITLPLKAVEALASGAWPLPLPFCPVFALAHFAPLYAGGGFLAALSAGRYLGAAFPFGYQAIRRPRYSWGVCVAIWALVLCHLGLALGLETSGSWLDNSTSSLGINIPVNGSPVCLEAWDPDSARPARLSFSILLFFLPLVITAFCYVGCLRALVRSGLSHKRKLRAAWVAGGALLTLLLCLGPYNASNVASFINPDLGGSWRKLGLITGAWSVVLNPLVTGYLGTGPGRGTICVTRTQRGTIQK

[7] = target: Free fatty acid receptor 1 (Mus musculus) (UniProt Q76JU9); experiment: Agonist activity at Prolink-tagged mouse GPR40 fused with EA-tagged beta-arrestin expressed in human U2OS cells assessed as induction of beta-arrestin recruitment measured after 90 mins by beta-galactosidase based PathHunter assay relative to control; type: cell-based; conditions: filed as agonist; summary of the method: as §2
Free fatty acid receptor 1 (Mus musculus), sequence (Q76JU9 whole entry, the tested form may be a part): as above

[8] = target: Free fatty acid receptor 1 (Rattus norvegicus, UniProt Q8K3T4); experiment: Agonist activity at Prolink-tagged rat GPR40 fused with EA-tagged beta-arrestin expressed in human U2OS cells assessed as induction of beta-arrestin recruitment measured after 90 mins by beta-galactosidase based PathHunter assay; type: cell-based; summary of the method: as §2
Free fatty acid receptor 1 (Rattus norvegicus, UniProt Q8K3T4), sequence (Q8K3T4 whole entry, the tested form may be a part): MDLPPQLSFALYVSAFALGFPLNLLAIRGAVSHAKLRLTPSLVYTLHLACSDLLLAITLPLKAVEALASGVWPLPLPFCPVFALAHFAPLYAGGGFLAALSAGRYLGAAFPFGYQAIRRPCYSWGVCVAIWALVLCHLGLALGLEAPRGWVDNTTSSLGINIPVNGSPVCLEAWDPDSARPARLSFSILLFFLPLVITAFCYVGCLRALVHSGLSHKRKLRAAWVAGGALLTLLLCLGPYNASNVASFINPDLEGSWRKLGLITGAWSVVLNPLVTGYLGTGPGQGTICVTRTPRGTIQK

[9] = target: Free fatty acid receptor 1 (Rattus norvegicus) (UniProt Q8K3T4); experiment: Agonist activity at Prolink-tagged rat GPR40 fused with EA-tagged beta-arrestin expressed in human U2OS cells assessed as induction of beta-arrestin recruitment measured after 90 mins by beta-galactosidase based PathHunter assay relative to control; type: cell-based; conditions: filed as agonist; summary of the method: as §2
Free fatty acid receptor 1 (Rattus norvegicus), sequence (Q8K3T4 whole entry, the tested form may be a part): as above

[10] = target: T1, Free fatty acid receptor 1; experiment: Agonist activity at human recombinant full length GPR40 overexpressed in human HEK293 cells assessed as increase in inositol phosphate accumulation in presence of terbium cryptate-labeled anti IP1/d2-labelled IP1 measured after 120 mins by HTRF assay; type: functional, cell-based
Summary of the method: (§3)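 HEK293 hGPR40 cells (20K/well) were cultured overnight, washed, and held in IP1 stimulation buffer. IP-1 was measured by competitive HTRF immunoassay with terbium cryptate anti-IP1 mAb and d2-labelled IP1.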

[11] = target: T1, Free fatty acid receptor 1; experiment: Agonist activity at human recombinant full length GPR40 overexpressed in human HEK293 cells assessed as increase in inositol phosphate accumulation in presence of terbium cryptate-labeled anti IP1/d2-labelled IP1 measured after 120 mins by HTRF assay relative to AMG837; type: functional, cell-based; conditions: filed as agonist; summary of the method: as §3
[12] = Protein binding in plasma (unknown origin) by equilibrium dialysis method; type: ADME, cell-free; conditions: human, read-out: PPB
Summary of the method: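 Plasma protein binding measured by equilibrium dialysis.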

[13] = target: T2, Peroxisome proliferator-activated receptor alpha (Homo sapiens) (UniProt Q07869); experiment: Displacement of [3H]-[…] from PPARalpha (unknown origin) expressed in baculovirus infected Sf9 insect cells upto 30 uM measured after 10 hrs by microbeta scintillation counting analysis; conditions: dose microM <=30, time 10.0 hrs
T2 sequence (whole entry): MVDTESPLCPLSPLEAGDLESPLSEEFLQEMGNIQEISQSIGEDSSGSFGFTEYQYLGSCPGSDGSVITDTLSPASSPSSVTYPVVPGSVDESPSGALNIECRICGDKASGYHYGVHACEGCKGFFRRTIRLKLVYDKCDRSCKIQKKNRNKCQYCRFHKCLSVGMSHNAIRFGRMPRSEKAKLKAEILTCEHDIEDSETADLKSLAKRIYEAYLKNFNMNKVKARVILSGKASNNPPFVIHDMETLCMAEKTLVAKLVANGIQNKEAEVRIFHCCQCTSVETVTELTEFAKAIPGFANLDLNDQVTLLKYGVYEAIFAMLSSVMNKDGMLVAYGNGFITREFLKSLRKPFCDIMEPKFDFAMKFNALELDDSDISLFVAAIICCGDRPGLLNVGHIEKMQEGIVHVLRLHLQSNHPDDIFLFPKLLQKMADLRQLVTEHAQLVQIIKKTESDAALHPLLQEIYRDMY
Summary of the method: (§4)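 Scintillation proximity assay. Sf9 lysates with baculovirus-expressed PPARα (0.3 μg), PPARδ (0.5 μg) or PPARγ (1.25 μg), each with RXRα, were bound via biotinylated DR2 oligo (0.126 nM) to streptavidin yttrium silicate beads. Buffer was HEPES pH 7.8 with KCl, MgCl2, DTT, CHAPS, 14% glycerol and salmon sperm DNA. A 3H reference agonist ligand was used, with 11 compound concentrations, for 10 h. Nonspecific binding was defined with 10000 nM unlabeled reference. Ki was derived from IC50.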

[14] = target: T3, Peroxisome proliferator-activated receptor delta (Homo sapiens) (UniProt Q03181); experiment: Displacement of [3H]-[…] from PPARdelta (unknown origin) expressed in baculovirus infected Sf9 insect cells upto 30 uM measured after 10 hrs by microbeta scintillation counting analysis; conditions: dose microM <=30, time 10.0 hrs; summary of the method: as §4
T3 sequence (whole entry): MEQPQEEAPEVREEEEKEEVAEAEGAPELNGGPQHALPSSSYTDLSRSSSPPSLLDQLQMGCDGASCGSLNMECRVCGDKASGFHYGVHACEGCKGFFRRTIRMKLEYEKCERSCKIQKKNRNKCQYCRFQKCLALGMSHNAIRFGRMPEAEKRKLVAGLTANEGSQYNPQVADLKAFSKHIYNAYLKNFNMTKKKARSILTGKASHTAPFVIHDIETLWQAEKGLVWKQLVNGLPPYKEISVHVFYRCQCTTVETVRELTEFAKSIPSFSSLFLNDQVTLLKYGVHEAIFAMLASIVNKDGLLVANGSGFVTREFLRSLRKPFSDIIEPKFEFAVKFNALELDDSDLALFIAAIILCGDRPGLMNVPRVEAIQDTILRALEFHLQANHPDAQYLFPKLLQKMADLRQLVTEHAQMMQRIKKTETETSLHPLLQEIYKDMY

[15] = target: T4, Peroxisome proliferator-activated receptor gamma (Homo sapiens) (UniProt P37231); experiment: Displacement of [3H]-[…] from PPARgamma (unknown origin) expressed in baculovirus infected Sf9 insect cells upto 30 uM measured after 10 hrs by microbeta scintillation counting analysis; conditions: dose microM <=30, time 10.0 hrs; summary of the method: as §4
T4 sequence (whole entry): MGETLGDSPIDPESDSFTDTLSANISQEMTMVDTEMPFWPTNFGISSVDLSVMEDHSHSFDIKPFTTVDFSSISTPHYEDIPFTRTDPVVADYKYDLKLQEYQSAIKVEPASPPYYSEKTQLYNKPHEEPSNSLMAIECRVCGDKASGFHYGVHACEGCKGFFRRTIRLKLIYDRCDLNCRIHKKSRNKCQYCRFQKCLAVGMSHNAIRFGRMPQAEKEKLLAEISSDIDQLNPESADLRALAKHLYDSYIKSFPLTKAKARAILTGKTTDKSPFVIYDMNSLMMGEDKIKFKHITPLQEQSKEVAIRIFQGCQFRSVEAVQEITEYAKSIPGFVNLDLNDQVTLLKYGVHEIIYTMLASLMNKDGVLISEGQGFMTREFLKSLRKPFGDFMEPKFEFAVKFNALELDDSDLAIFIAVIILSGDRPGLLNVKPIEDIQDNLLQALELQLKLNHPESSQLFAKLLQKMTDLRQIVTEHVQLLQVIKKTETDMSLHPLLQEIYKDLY

SMILES | pKi [1] | pEC50 [2] | Emax [3] | pEC50 [4] | Emax [5] | pEC50 [6] | Emax [7] | pEC50 [8] | Emax [9] | pEC50 [10] | Emax [11] | fraction unbound [12] | Activity [13] | Activity [14] | Activity [15]
CC#C[C@@H](CC(=O)O)c1ccc(OCc2ccc(CN3CCC4(CC3)CN(C)c3ccc(C(F)(F)F)cc34)cc2)cc1 | 8.57 | 7.85 | 42% | 8.54 | 139% | 9.30 | 158% | 9.23 | 154% | 8.33 | 275% | < 0.01 | inactive | inactive | inactive
CC#C[C@@H](CC(=O)O)c1ccc(OCc2ccc(CN3CCC4(CC3)CN(C(C)C)c3ccccc34)cc2)cc1 | 8.39 | 7.62 | 46% | 8.09 | 133% | 8.92 | 143% | 8.68 | 139% | 7.96 | 343% | < 0.01 | inactive | inactive | inactive
CC#C[C@@H](CC(=O)O)c1ccc(OCc2ccc(CN3CCC4(CC3)CN(c3ccccc3)c3ccccc34)cc2)cc1 | 8.82 | 7.68 | 53% | 8.82 | 116% | 9.21 | 130% | 9.08 | 132% | 8.68 | 226% | < 0.01 | inactive | inactive | inactive
CC#C[C@H](CC(=O)O)c1ccc(OCc2ccc(CN3CCC4(C=Cc5ccccc54)CC3)cc2)cc1 | 6.51 | 5.55 | 46% | 6.27 | 95% | 7.22 | 100% | 6.92 | 101% | 6.44 | 166% | < 0.01 | inactive | inactive | inactive
CC#C[C@@H](CC(=O)O)c1ccc(OCc2ccc(CN3CCC4(CC3)CN(C)c3c(Cl)cccc34)cc2)cc1 | 8.46 | 7.77 | 42% | 8.48 | 147% | 9.23 | 141% | 9.05 | 138% | 7.96 | 378% | < 0.01 | inactive | inactive | inactive
CC#C[C@@H](CC(=O)O)c1ccc(OCc2ncc(CN3CCC4(C=Cc5ccccc54)CC3)s2)cc1 | 6.89 | 8.55 | 63% | 7.08 | 117% | 8.14 | 115% | 7.64 | 109% | 7.92 | 129% | < 0.01 | inactive | inactive | inactive
CC#C[C@@H](CC(=O)O)c1ccc(OCc2ccc(CN3CCC4(C=Cc5ccccc54)CC3)c(C)c2)cc1 | 8.89 | 7.64 | 47% | 8.77 | 150% | 9.38 | 147% | 9.27 | 146% | 8.38 | 206% | < 0.01 | inactive | inactive | inactive
CC#C[C@@H](CC(=O)O)c1ccc(OCc2cnc(CN3CCC4(C=Cc5ccccc54)CC3)s2)cc1 | 6.92 | 8.36 | 62% | 6.77 | 114% | 8.42 | 127% | 7.96 | 114% | 8.28 | 129% | < 0.01 | inactive | inactive | inactive
